Source: ChEMBL document CHEMBL1125259, “Lipophilic glycosyl phosphotriester derivatives of AZT: synthesis, NMR transmembrane transport study, and antiviral activity” (1991)

Key:
[1] = biological target: Human immunodeficiency virus type 1 reverse transcriptase (Human immunodeficiency virus 1) (UniProt Q72547); experiment: Percent inhibition measured as the production of HIV reverse transcriptase (RT) in culture supernatant of monocytic U937 on at 7 days at a concentration 0.2 uM; format: functional
Summary of the method: (§1)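 U937 cells in RPMI 1640 with 5% heat-inactivated FCS, penicillin, streptomycin and polybrene (2 μg/mL), 37 °C, 5% CO2. Infected with HIV-1 LAV-Bru; compounds diluted in PBS. 50 μL supernatant aliquots were assayed for RT: 1 h, 37 °C, pH 7.8, Mg2+, poly(rA)-oligo(dT), [3H]dTTP, TCA-pyrophosphate stop, filter counting. % inhibition = 100 − 100 × (treated cpm / virus-control cpm).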

[2] = system: CCRF-CEM; experiment: Concentration required to reduce the viability of uninfected cells (CEM-CL13) by 50% on day 22.; format: functional; conditions: Homo sapiens, 528 h, read-out: CD50 (the source's name)
Summary of the method: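 CEM-C113 cells (1×10^5 cells/mL) were infected with HIV-1 LAV-Bru or mock-infected, with compound dilutions in triplicate, for at least 7 days. Medium with or without drug was renewed every 3–4 days for longer runs. MTT absorbance was read at 540 nm. CD50 = 50% reduction of mock-infected absorbance; ED50 = dose giving 50% protection from CPE. Values are averages of at least two experiments.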

[3] = biological target: Human immunodeficiency virus type 1 reverse transcriptase (Human immunodeficiency virus 1) (UniProt Q72547); experiment: Compound ability to inhibit the production of HIV reverse transcriptase (RT) in culture supernatant of monocytic U937 on at 7 days at a concentration 0.2 uM; format: functional
Summary of the method: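 HIV-1 LAV-Bru-infected U937 cultures run in complete RPMI 1640 (5% FCS, polybrene 2 µg/mL) at 37 °C with compound in triplicate. Culture supernatant (50 µL) sampled from day 7 for RT microassay: poly(rA)-oligo(dT), (methyl-3H)dTTP, Mg2+, pH 7.8, 1 h at 37 °C, TCA precipitation onto filters. Read as cpm/50 µL; % inhibition = 100 − 100 × treated/virus-control cpm.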

[4] = biological target: Human immunodeficiency virus type 1 reverse transcriptase (Human immunodeficiency virus 1) (UniProt Q72547); experiment: Compound ability to inhibit the production of HIV reverse transcriptase (RT) in culture supernatant of CEM-CL13 on at 15 days at a concentration 0.2 uM; format: functional
Summary of the method: (§2)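 CEM-C113 cells in RPMI 1640 with 5% heat-inactivated FCS and polybrene (2 µg/mL) were plated at 1×10^5 cells/mL with compound in PBS, in triplicate, and infected with HIV-1 LAV-Bru. From day 7, every 3–4 days, fresh medium with or without drug was added and 50 µL supernatant was taken for RT microassay. The RT microassay used poly(rA)-oligo(dT) and (methyl-³H)dTTP for 1 h at 37 °C, with TCA precipitation, read as cpm/50 µL.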

[5] = biological target: Human immunodeficiency virus type 1 reverse transcriptase (Human immunodeficiency virus 1) (UniProt Q72547); experiment: Compound ability to inhibit the production of HIV reverse transcriptase (RT) in culture supernatant of CEM-CL13 on at 7 days at a concentration 1 uM; format: functional; summary of the method: as §2
[6] = biological target: Human immunodeficiency virus type 1 reverse transcriptase (Human immunodeficiency virus 1) (UniProt Q72547); experiment: Compounds were evaluated for anti-RT activity by MTT dose and %protection was reported at 7 days of culture; format: functional
Summary of the method: (§3)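 HIV-1 was preincubated with compound at 25 µM for 60 min at 37 °C, pelleted, and added to CEM-C113 cells (1×10^5 cells/mL) for 60 min at 37 °C. Medium was then replaced without compound. At days 7 and 9, viability was read by MTT assay on 100 µL of cell suspension.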

[7] = biological target: Human immunodeficiency virus type 1 reverse transcriptase (Human immunodeficiency virus 1) (UniProt Q72547); experiment: Compounds were evaluated for anti-RT activity by MTT dose and % cell / viability was reported at 9 days of culture; format: functional; summary of the method: as §3
[8] = biological target: Human immunodeficiency virus type 1 reverse transcriptase (Human immunodeficiency virus 1) (UniProt Q72547); experiment: Percent inhibition measured as the production of HIV reverse transcriptase (RT) in culture supernatant of monocytic U937 on at 11 days at a concentration 0.2 uM; format: functional
Summary of the method: (§4)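 HIV-1-infected monocytic U937 cultures were kept up to 14 days with compound. Supernatant RT activity was measured as for CEM-C113, as [³H] cpm/50 µL. % inhibition = 100 − 100 × (cpm of treated samples / cpm of control virus).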

[9] = biological target: Human immunodeficiency virus type 1 reverse transcriptase (Human immunodeficiency virus 1) (UniProt Q72547); experiment: Compound ability to inhibit the production of HIV reverse transcriptase (RT) in culture supernatant of CEM-CL13 on at 22 days at a concentration 0.2 uM; format: functional; summary of the method: as §2
[10] = biological target: Human immunodeficiency virus type 1 reverse transcriptase (Human immunodeficiency virus 1) (UniProt Q72547); experiment: Compound ability to inhibit the production of HIV reverse transcriptase (RT) in culture supernatant of monocytic U937 on at 14 days at a concentration 1 uM; format: functional; summary of the method: as §4
[11] = biological target: Human immunodeficiency virus type 1 reverse transcriptase (Human immunodeficiency virus 1) (UniProt Q72547); experiment: Compound ability to inhibit the production of HIV reverse transcriptase (RT) in culture supernatant of CEM-CL13 on at 26 days at a concentration 1 uM; format: functional; summary of the method: as §2
[12] = biological target: Human immunodeficiency virus type 1 reverse transcriptase (Human immunodeficiency virus 1) (UniProt Q72547); experiment: Percent inhibition measured as the production of HIV reverse transcriptase (RT) in culture supernatant of monocytic U937 on at 14 days at a concentration 0.2 uM; format: functional; summary of the method: as §1
[13] = biological target: Human immunodeficiency virus type 1 reverse transcriptase (Human immunodeficiency virus 1) (UniProt Q72547); experiment: Percent inhibition measured as the production of HIV reverse transcriptase (RT) in culture supernatant of monocytic U937 on at 14 days at a concentration 1 uM; format: functional; summary of the method: as §1
[14] = biological target: Human immunodeficiency virus type 1 reverse transcriptase (Human immunodeficiency virus 1) (UniProt Q72547); experiment: Compound ability to inhibit the production of HIV reverse transcriptase (RT) in culture supernatant of CEM-CL13 on at 26 days at a concentration 0.2 uM; format: functional; summary of the method: as §2
[15] = biological target: Human immunodeficiency virus type 1 reverse transcriptase (Human immunodeficiency virus 1) (UniProt Q72547); conditions: at 25 µM
[16] = biological target: Human immunodeficiency virus type 1 reverse transcriptase (Human immunodeficiency virus 1) (UniProt Q72547); experiment: Compound ability to inhibit the production of HIV reverse transcriptase (RT) in culture supernatant of CEM-CL13 on at 26 days at a concentration 5 uM; format: functional; summary of the method: as §2
[17] = biological target: Human immunodeficiency virus type 1 reverse transcriptase (Human immunodeficiency virus 1) (UniProt Q72547); experiment: Compound ability to inhibit the production of HIV reverse transcriptase (RT) in culture supernatant of monocytic U937 on at 14 days at a concentration 5 uM; format: functional; summary of the method: as §4
[18] = biological target: Human immunodeficiency virus type 1 reverse transcriptase (Human immunodeficiency virus 1) (UniProt Q72547); experiment: Compound ability to inhibit the production of HIV reverse transcriptase (RT) in culture supernatant of CEM-CL13 on at 15 days at a concentration 5 uM; format: functional; summary of the method: as §2
[19] = biological target: Human immunodeficiency virus type 1 reverse transcriptase (Human immunodeficiency virus 1) (UniProt Q72547); experiment: Compound ability to inhibit the production of HIV reverse transcriptase (RT) in preinfected PBL (peripheral blood lymphocytes) at 21 days at a concentration 5 uM; format: functional
Summary of the method: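 PBL were infected with HIV-1 for 1 h at 37 °C, washed twice, and resuspended in complete medium with 10% interleukin-2 and anti-human α-interferon (1000 units/mL). Cells were plated at 1×10^6 cells/well with or without compound. At each time point, 50 µL supernatant was taken for RT assay ([³H]dTTP incorporation, cpm).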

[20] = biological target: Human immunodeficiency virus type 1 reverse transcriptase (Human immunodeficiency virus 1) (UniProt Q72547); experiment: Percent inhibition measured as the production of HIV reverse transcriptase (RT) in culture supernatant of monocytic U937 on at 14 days at a concentration 5 uM; format: functional; summary of the method: as §1
[21] = biological target: Human immunodeficiency virus type 1 reverse transcriptase (Human immunodeficiency virus 1) (UniProt Q72547); experiment: Percent inhibition measured as the production of HIV reverse transcriptase (RT) in culture supernatant of monocytic U937 on at 7 days at a concentration 5 uM; format: functional; summary of the method: as §1
[22] = biological target: Human immunodeficiency virus type 1 reverse transcriptase (Human immunodeficiency virus 1) (UniProt Q72547); experiment: Compound ability to inhibit the production of HIV reverse transcriptase (RT) in culture supernatant of CEM-CL13 on at 7 days at a concentration 5 uM; format: functional; summary of the method: as §2
[23] = biological target: Human immunodeficiency virus type 1 reverse transcriptase (Human immunodeficiency virus 1) (UniProt Q72547); experiment: Compound ability to inhibit the production of HIV reverse transcriptase (RT) in culture supernatant of CEM-CL13 on at 22 days at a concentration 5 uM; format: functional; summary of the method: as §2

| SMILES | inhibition [1] [%] | CC50 [2] [µM] | Activity (c.p.m. 50ul-1) [3] | Activity (c.p.m. 50ul-1) [4] | Activity (c.p.m. 50ul-1) [5] | Protection [6] [%] | Cell viability [7] [%] | inhibition [8] [%] | Activity (c.p.m. 50ul-1) [9] | Activity (c.p.m. 50ul-1) [10] | Activity (c.p.m. 50ul-1) [11] | inhibition [12] [%] | inhibition [13] [%] | Activity (c.p.m. 50ul-1) [14] | inhibition [15] [%] | Activity (c.p.m. 50ul-1) [16] | Activity (c.p.m. 50ul-1) [17] | Activity (c.p.m. 50ul-1) [18] | Activity (c.p.m. 50ul-1) [19] | inhibition [20] [%] | other results |
| --- | --- | --- | --- | --- | --- | --- | --- | --- | --- | --- | --- | --- | --- | --- | --- | --- | --- | --- | --- | --- | --- |
| CCCCCCCCCCCCCCCCOP(=O)(OCCO[C@H]1O[C@H](CO)[C@@H](O)[C@H](O)[C@@H]1O)OCC1OC(n2cc(C)c(=O)[nH]c2=O)CC1N=[N+]=[N-] (some centres not stated) | 0 | 3.4 | 343000 | 2400 | 6000 | 21 | 25 | 9 | 52000 | 55000 | 64000 | 0 | 0 | 61000 | – | – | – | – | – | – | – |
| Cc1cn([C@H]2C[C@H](N=[N+]=[N-])[C@@H](CO)O2)c(=O)[nH]c1=O [ZIDOVUDINE] | 91 | 22 | 23000 | 1100 | 100 | 100 | 79 | 0 | 6400 | 37000 | 12000 | 0 | 0 | 28000 | 25 | 1300 | 33000 | 500 | 542 | 0 | inhibition [21]: 86%; Activity (c.p.m. 50ul-1) [22]: 900; Activity (c.p.m. 50ul-1) [23]: 500 |
| Cc1cn([C@H]2C[C@H](N=[N+]=[N-])[C@@H](COP(=O)(O)OC[C@H]3OC(O)[C@H](O)[C@@H](O)[C@@H]3O)O2)c(=O)[nH]c1=O (some centres not stated) | – | 35 | – | 750 | – | – | 34 | – | 2200 | 17000 | – | – | 9 | 65000 | 0 | 6000 | 31400 | 400 | 373 | 0 | inhibition [21]: 43%; Activity (c.p.m. 50ul-1) [22]: 1100; Activity (c.p.m. 50ul-1) [23]: 1500 |
| CCCCCCCCCCCCCCCCOP(=O)(OC[C@H]1OC(O)[C@H](O)[C@@H](O)[C@@H]1O)OC[C@H]1OC(n2cc(C)c(=O)[nH]c2=O)C[C@@H]1N=[N+]=[N-] (some centres not stated) | 0 | 3.2 | 237000 | 1600 | 2600 | 81 | 62 | 0 | 45000 | 4000 | 72000 | 14 | 79 | 64000 | – | – | – | – | 150000 | – | – |
| Cc1cn([C@H]2C[C@H](N=[N+]=[N-])[C@@H](COP(=O)(O)OCCO[C@H]3O[C@H](CO)[C@@H](O)[C@H](O)[C@@H]3O)O2)c(=O)[nH]c1=O | – | 28 | – | 2600 | – | 20 | 28 | – | 27000 | 25000 | – | – | 0 | 70000 | 20 | 42000 | 23000 | 852 | 3380 | 0 | inhibition [21]: 20%; Activity (c.p.m. 50ul-1) [22]: 1670; Activity (c.p.m. 50ul-1) [23]: 5500 |
| CCCCCCCCCCCCCCCCOP(=O)(OC[C@H]1OC(O)[C@@H](O)[C@@H](O)[C@@H]1O)OC[C@H]1OC(n2cc(C)c(=O)[nH]c2=O)C[C@@H]1N=[N+]=[N-] (some centres not stated) | 0 | 2.5 | 251000 | 1700 | 2000 | 68 | 32 | 0 | 24000 | 35000 | 20000 | 0 | 0 | 73000 | – | – | – | – | 22400 | – | – |
| Cc1cn([C@H]2C[C@H](N=[N+]=[N-])[C@@H](COP(=O)(O)OC[C@H]3OC(O)[C@@H](O)[C@@H](O)[C@@H]3O)O2)c(=O)[nH]c1=O (some centres not stated) | – | 24 | – | 1700 | – | 38 | 36 | – | 27000 | 22500 | – | – | 0 | 85000 | 2 | 103000 | 24000 | 1300 | 19500 | 0 | inhibition [21]: 46%; Activity (c.p.m. 50ul-1) [22]: 1500; Activity (c.p.m. 50ul-1) [23]: 12000 |
